IC50 and Activity data for 21 compounds are collected here from ChEMBL document CHEMBL1157107, “Gastroprotective effect of carnosic acid gamma-lactone derivatives” (J Nat Prod, 2010).

Bounds are passed on as bounds.

One test has as its system HepG2. Briefly: Cytotoxicity against human HepG2 cells after 24 hrs by neutral red uptake assay. Format: cell-based. The following applies: HepG2, 24 h. Put shortly: (§1)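 Confluent monolayers, seeded at 25 000 cells/mL, were used. MRC-5 and Hep G2 were grown in MEM and AGS in Ham F-12, all with 10% heat-inactivated FBS at 37 °C and 5% CO₂. Cells were exposed for 24 h to 0–1000 µM compound with 1% DMSO final. Viability was read by neutral red uptake as % of control, with quadruplicates in three separate experiments. IC50 was read graphically from dose-response curves.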

A further test relates to MRC5. The experiment in a line: Cytotoxicity against human MRC5 cells after 24 hrs by neutral red uptake assay. The test is classed as cell-based. The following applies: MRC5, 24 h. Put shortly:
as §1

In another test the test system is AGS. The experiment in a line: Cytotoxicity against human AGS cells after 24 hrs by neutral red uptake assay. Format: cell-based. Put shortly:
as §1

Test [1] deals with Mus musculus. The experiment in a line: Gastroprotective activity in Swiss albino mouse assessed as reduction in HCl/EtOH-induced gastric lesions at 40 mg/kg, po dosed 50 mins before HCl/EtOH challenge measured after 1 hr relative to control. Format: functional, Stomach. Also on record: scale not given: the % may be the effect or the level left. Put shortly:
(§2)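 Male Swiss albino mice (30 ± 3 g) were randomized into groups of 7 and fasted 24 h with free water, then dosed orally. Controls received 12% Tween 80. Mice were killed 1 h after HCl/EtOH. Stomachs were inflated with saline, fixed in 5% formalin for 30 min and opened along the greater curvature. Lesion index was the summed lesion length (mm), compared with controls by ANOVA/Dunnett.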

Test [2] deals with Mus musculus. The experiment in a line: Gastroprotective activity in Swiss albino mouse assessed as reduction in HCl/EtOH-induced gastric lesions at 20 mg/kg, po dosed 50 mins before HCl/EtOH challenge measured after 1 hr relative to control. The test is classed as functional, Stomach. Also on record: scale not given: the % may be the effect or the level left. Put shortly: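 Male Swiss albino mice (30 ± 3 g) were randomised into groups of 7 and fasted 24 h with free water. Dosing was oral at 10, 20 or 40 mg/kg; controls received 12% Tween 80. Mice were killed 1 h after HCl/EtOH, and stomachs were saline-inflated, fixed in 5% formalin for 30 min and opened. Lesion index is the summed lesion length (mm); % reduction is versus control. ANOVA with Dunnett's test.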

The test system of test [3] is Mus musculus. The experiment in a line: Gastroprotective activity in Swiss albino mouse assessed as reduction in HCl/EtOH-induced gastric lesions at 10 mg/kg, po dosed 50 mins before HCl/EtOH challenge measured after 1 hr relative to control. Also on record: scale not given: the % may be the effect or the level left. Format: functional, Stomach. Put shortly:
as §2

Usually IC50 stands for the concentration needed to halve the response being measured. Turning to `CC(C)c1cc2c3c(c1OC(=O)CCCc1c[nH]c4ccccc14)OC(=O)[C@@]31CCCC(C)(C)[C@@H]1CC2`, the figures for the IC50 with HepG2, in the test on MRC5 and with AGS were 120 µM, 54.5 µM and 46.8 µM, respectively. The Activity in the test on Mus musculus [1] amounted to 50%.

With `CC(C)c1cc2c3c(c1OC(=O)CCC(=O)Oc1c(C(C)C)cc4c5c1OC(=O)[C@]51CCCC(C)(C)C1CC4)OC(=O)[C@@]31CCCC(C)(C)[C@@H]1CC2` (stereo partly specified), the concentration for half-maximal inhibition (IC50) in the test with HepG2 was greater than 1000 µM; in the test on MRC5, greater than 1000 µM; in the test on AGS it was 623 µM. Moreover, the Activity in the test on Mus musculus [1] is recorded as 62%.

For the compound `CC(C)c1cc2c3c(c1OC(=O)c1ccccc1C(=O)Oc1c(C(C)C)cc4c5c1OC(=O)[C@]51CCCC(C)(C)C1CC4)OC(=O)[C@@]31CCCC(C)(C)[C@@H]1CC2` (stereo partly specified), the results for the IC50 in the test on HepG2, with MRC5 and in the test on AGS were 611 µM, 678 µM and 375 µM, respectively. The Activity in the test with Mus musculus [1] stood at 15%.

Consider `CC(C)c1cc2c3c(c1OC(=O)c1ccccc1)OC(=O)[C@@]31CCCC(C)(C)[C@@H]1CC2`, for which the IC50 in the test on HepG2 is 510 µM; in the test with MRC5, 512 µM; with AGS, 503 µM. Moreover, in the test on Mus musculus [1], the Activity was 48%.

For the compound `CCC(=O)Oc1c(C(C)C)cc2c3c1OC(=O)[C@@]31CCCC(C)(C)[C@@H]1CC2`, the IC50 in the test on HepG2 stood at 196 µM; in the test on MRC5 it was 125 µM; with AGS it was 113 µM. Besides, in the test with Mus musculus [1], the Activity is given as 59%.

Turning to `CC(C)C(=O)Oc1c(C(C)C)cc2c3c1OC(=O)[C@@]31CCCC(C)(C)[C@@H]1CC2`, the IC50 with HepG2 came to 112 µM; with MRC5 it was 119 µM; with AGS it was 105 µM. Besides, in the test with Mus musculus [1], the Activity is given as 72%.

As for `CC(C)c1cc2c3c(c1OC(=O)CCl)OC(=O)[C@@]31CCCC(C)(C)[C@@H]1CC2`, the IC50 turned out to be 203 µM with HepG2, 130 µM in the test on MRC5 and 103 µM with AGS. Moreover, in the test on Mus musculus [1], the Activity was determined as 81%.

For the compound `CC(=O)Oc1c(C(C)C)cc2c3c1OC(=O)[C@@]31CCCC(C)(C)[C@@H]1CC2`, the figures for the IC50 with HepG2, in the test on MRC5 and with AGS were 294 µM, 290 µM and 275 µM, respectively. In addition, the Activity in the test on Mus musculus [1] is 62%.

Turning to `COc1c(C(C)C)cc2c(c1O)[C@@]1(C(=O)O)CCCC(C)(C)[C@@H]1CC2`, the IC50 with HepG2 turned out to be 43.5 µM; with MRC5 it was 54.9 µM; in the test with AGS, 45.2 µM.

With `CCCCCCCCCCCCCCCC(=O)Oc1c(C(C)C)cc2c3c1OC(=O)[C@@]31CCCC(C)(C)[C@@H]1CC2`, the IC50 with HepG2, in the test with MRC5 and with AGS was greater than 1000 µM each time. For the same compound, the Activity with Mus musculus [1] was 65%.

For `CC(C)c1cc2c3c(c1OC(=O)Cc1c[nH]c4ccccc14)OC(=O)[C@@]31CCCC(C)(C)[C@@H]1CC2`, the IC50 in the test with HepG2 is 251 µM; in the test with MRC5 it was 109 µM; with AGS, 85.6 µM. In addition, the Activity with Mus musculus [1] was 51%.

With `CCCCCCCCCCCC(=O)Oc1c(C(C)C)cc2c3c1OC(=O)[C@@]31CCCC(C)(C)[C@@H]1CC2`, the concentration for half-maximal inhibition (IC50) in the test on HepG2 is greater than 1000 µM; in the test with MRC5, greater than 1000 µM; in the test on AGS, 413 µM. Besides, the Activity with Mus musculus [1] stood at 36%.

With `CCCC(=O)Oc1c(C(C)C)cc2c3c1OC(=O)[C@@]31CCCC(C)(C)[C@@H]1CC2`, the IC50 amounted to 56.1 µM in the test with HepG2, 44.4 µM in the test on MRC5 and 99.5 µM in the test with AGS. In addition, the Activity in the test with Mus musculus [1] is recorded as 82%.

With `CCCCC/C=C/C/C=C/CCCCCCCC(=O)Oc1c(C(C)C)cc2c3c1OC(=O)[C@@]31CCCC(C)(C)[C@@H]1CC2`, the IC50 in the test on HepG2 was 289 µM; in the test with MRC5 it was 293 µM; in the test with AGS it was 253 µM. In the test with Mus musculus [1], the Activity was 45%.

Turning to `CCCCCCCC/C=C/CCCCCCCC(=O)Oc1c(C(C)C)cc2c3c1OC(=O)[C@@]31CCCC(C)(C)[C@@H]1CC2`, the figures for the IC50 with HepG2, with MRC5 and in the test on AGS were greater than 1000 µM, greater than 1000 µM and 822 µM, respectively. For the same compound, the Activity in the test with Mus musculus [1] came out at 70%.

`CC(C)c1cc2c3c(c1O)OC(=O)[C@@]31CCCC(C)(C)[C@@H]1CC2`: the Activity stood at 30.6% with Mus musculus [2], 20.8% in the test with Mus musculus [3] and 59.5% with Mus musculus [1]. Further, the concentration for half-maximal inhibition (IC50) with HepG2 is 240 µM; in the test with MRC5, 293 µM; in the test with AGS, 246 µM.

Turning to `CC(C)c1cc2c3c(c1OC(=O)Cc1ccccc1)OC(=O)[C@@]31CCCC(C)(C)[C@@H]1CC2`, the IC50 with HepG2 turned out to be 522 µM; with MRC5, 516 µM; in the test with AGS, 133 µM. Moreover, the Activity in the test with Mus musculus [1] stood at 44%.

Turning to `CC(C)c1cc2c3c(c1OC(=O)c1cccnc1)OC(=O)[C@@]31CCCC(C)(C)[C@@H]1CC2`, the IC50 in the test on HepG2 is 264 µM; with MRC5 it was 296 µM; in the test with AGS it was 280 µM. Besides, the Activity in the test on Mus musculus [1] amounted to 9%.

With `COc1c(C(C)C)cc2c3c1OC(=O)[C@@]31CCCC(C)(C)[C@@H]1CC2`, the IC50 turned out to be 58.1 µM with HepG2, 31.9 µM in the test on MRC5 and 26.7 µM in the test with AGS. Moreover, in the test on Mus musculus [1], the Activity is 71%.

In the case of `CC(C)c1cc2c(c(O)c1O)[C@@]1(C(=O)O)CCCC(C)(C)[C@@H]1CC2` [CARNOSIC ACID], the IC50 was 41.3 µM with HepG2, 21.8 µM in the test with MRC5 and 89.8 µM with AGS.

For the compound `Cc1c(OCC(F)(F)F)ccnc1C[S+]([O-])c1nc2ccccc2[nH]1` (stereo unspecified) [LANSOPRAZOLE], the Activity in the test on Mus musculus [2] stood at 80%.
